Measured values published in ChEMBL document CHEMBL2424586, “Polyoxygenated cinnamoylcoumarins as conformationally constrained analogs of cytotoxic diarylpentanoids: synthesis and biological activity” (Eur J Med Chem, 2013).

Columns and labels:
[1] = Antioxidant activity assessed as ferric ion reducing ability after 20 mins by FRAP assay; type: functional
Outline: (§1)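 FRAP reagent: acetate buffer (300 mM, pH 3.6), TPTZ (10 mM in 40 mM HCl) and FeCl3 (20 mM) at 10:1:1, diluted to 1/3 with methanol and pre-warmed to 37 °C. Diluted compound added, 20 min at 37 °C, A593. Values read from FeSO4·7H2O calibration curve; quercetin as reference.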

MCF7 = test: Cytotoxicity against human MCF7 cells after 72 hrs by MTT assay; type: functional, cell-based; settings: MCF7, 72 h
Outline: (§2)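 MCF-7 grown as monolayer, K562 and MOLT-4 in suspension; seeded at 30,000, 40,000 and 40,000 cells/ml respectively and incubated overnight at 37 °C. Compounds dissolved in DMSO, diluted in medium, final DMSO ≤0.5%; cisplatin as reference.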

MOLT-4 = test: Cytotoxicity against human MOLT4 cells after 72 hrs by MTT assay; type: functional, cell-based; settings: MOLT-4, 72 h; outline: as §2
K562 = test: Cytotoxicity against human K562 cells after 72 hrs by MTT assay; type: functional, cell-based; settings: K562, 72 h; outline: as §2
[2] = Antioxidant activity assessed as ferric ion reducing ability after 20 mins by FRAP assay relative to quercetin; type: functional; outline: as §1
[3] = system: Radical scavenging activity; test: Antioxidant activity assessed as DPPH free radical scavenging activity after 30 mins; type: functional
Rattus norvegicus = species on record: Rattus norvegicus; test: Reduction of total thiol content in Wistar rat liver mitochondria after 1 hr by DTNB method; type: functional
Outline: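 Wistar rat liver mitochondria isolated by differential centrifugation (1500 × g, then 10,000 × g, 10 min, 4 °C) and suspended in Tris-HCl 0.05 M/sucrose 0.25 M/KCl/MgCl2/Na2HPO4, pH 7.4. Protein by Bradford. Mitochondria (1 mg/mL) exposed 1 h to compound, then total thiols measured by DTNB at 412 nm against a GSH standard curve; mean ± SD, n = 3.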

Compound | Activity [1] | IC50 (MCF7) | IC50 (MOLT-4) | IC50 (K562) | fold change (FC) [2] | IC50 [3] | Activity (Rattus norvegicus)
COc1cccc(/C=C/C(=O)c2cc3cc(O)ccc3oc2=O)c1OC | 25.7 mM | 8.8 µM | 6.7 µM | 17.3 µM | 0.3 | 160 µM | –
COc1cccc(COc2ccc3cc(C(=O)/C=C/c4ccccc4)c(=O)oc3c2)c1 | 10.4 mM | 33.7 µM | > 100 µM | > 100 µM | – | 890 µM | –
COC(=O)c1ccc(/C=C/C(=O)c2cc3cc(O)ccc3oc2=O)cc1 | – | 1.3 µM | 7.1 µM | 15.8 µM | – | – | –
O=C(/C=C/c1ccc2c(c1)OCO2)c1cc2ccc(O)cc2oc1=O | 13.7 mM | 38.9 µM | 26.2 µM | 31.7 µM | – | 540 µM | –
COc1cccc(COc2ccc3cc(C(=O)/C=C/c4c(Cl)cccc4Cl)c(=O)oc3c2)c1 | 5.3 mM | 10.1 µM | 12.5 µM | 15.6 µM | – | 940 µM | –
COC(=O)c1ccc(/C=C/C(=O)c2cc3ccc(O)cc3oc2=O)cc1 | – | 5.5 µM | 3.7 µM | 4.4 µM | – | – | –
O=C(/C=C/c1ccc2c(c1)OCO2)c1cc2cc(OCc3ccccc3)ccc2oc1=O | 12.6 mM | > 50 µM | > 50 µM | > 50 µM | – | 570 µM | –
COc1cccc(COc2ccc3cc(C(=O)/C=C/c4cc(OC)ccc4OC)c(=O)oc3c2)c1 | 9.5 mM | > 100 µM | 13.8 µM | 35.1 µM | – | 750 µM | –
COc1cc(/C=C/C(=O)c2cc3cc(O)ccc3oc2=O)cc(OC)c1OC | 9.6 mM | 10.9 µM | 3.9 µM | 8.8 µM | – | 180 µM | –
COc1cccc(/C=C/C(=O)c2cc3ccc(O)cc3oc2=O)c1OC | 25.2 mM | 16.6 µM | 7 µM | 14.6 µM | 0.3 | 150 µM | Dose-dependent effect
COc1cccc(COc2ccc3cc(C(=O)/C=C/c4ccc(C)cc4)c(=O)oc3c2)c1 | 6.6 mM | > 50 µM | > 50 µM | > 50 µM | – | 2630 µM | –
COc1cccc(COc2ccc3cc(C(=O)/C=C/c4ccc(Cl)cc4Cl)c(=O)oc3c2)c1 | 7.1 mM | – | – | – | – | 480 µM | –
COc1cc(/C=C/C(=O)c2cc3cc(OCc4ccccc4)ccc3oc2=O)cc(OC)c1OC | 8.1 mM | 26.5 µM | 10.3 µM | 66.4 µM | – | 1150 µM | –
O=C(/C=C/c1ccc2c(c1)OCO2)c1cc2cc(O)ccc2oc1=O | 15.3 mM | 9.7 µM | 2 µM | 14.6 µM | – | 480 µM | –
COc1cccc(/C=C/C(=O)c2cc3cc(OCc4ccccc4)ccc3oc2=O)c1OC | 4.4 mM | 21.3 µM | 23.6 µM | 48.9 µM | – | 1270 µM | –
O=c1c(O)c(-c2ccc(O)c(O)c2)oc2cc(O)cc(O)c12 [QUERCETIN] | 87.1 mM | – | – | – | – | 8.12 µM | –
COc1ccc(/C=C/C(=O)c2cc3ccc(OCc4cccc(OC)c4)cc3oc2=O)cc1 | 14.3 mM | > 100 µM | > 100 µM | > 100 µM | – | 930 µM | –
COc1cccc(COc2ccc3cc(C(=O)/C=C/c4ccc5c(c4)OCO5)c(=O)oc3c2)c1 | 7.5 mM | > 100 µM | > 100 µM | 22.8 µM | – | 460 µM | –
COc1cc(/C=C/C(=O)c2cc3ccc(O)cc3oc2=O)cc(OC)c1OC | 8.7 mM | 8.8 µM | 3.8 µM | 7.3 µM | – | 190 µM | Dose-dependent effect
COc1cccc(COc2ccc3cc(C(=O)/C=C/c4cccc(OC)c4OC)c(=O)oc3c2)c1 | 7.6 mM | 35.1 µM | 22.8 µM | 45.5 µM | – | 720 µM | –
